Active and inactive are the calls of the source. The calls are words filed in the database; no cut-off is given here.

Experiment [1] concerns KB. Put plainly: Growth inhibition of human KB cells […] after 72 hrs by MTS assay. It counts as functional. The procedure, abridged:
(§1)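 KB human buccal carcinoma cells incubated with chalcone for 72 h. Growth read by MTS assay and expressed as percent inhibition of cell growth.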

Experiment [2] in a line: Inhibition of tubulin assembly at 200 uM. The procedure, abridged: (§2)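 Tubulin assembly followed by the Zavala and Guenard method, with compounds tested at 0.1 mg/ml (about 2 × 10^-4 M). IC50 is expressed as a ratio to the deoxypodophyllotoxin IC50.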
Another experiment relates to Leishmania donovani. The experiment in a line: Antileishmanial activity against Leishmania donovani MHOM/ET/1967/HU3 (LV9) promastigotes after 72 hrs by MTT assay. Type of experiment: functional, organism-based. The procedure, abridged:
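Promastigotes of L. donovani LV9 clone (MHOM/ET/67/HU3) exposed to drug for 72 h. Viability read by MTT assay and IC50 derived.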
On the technique in general: Tetrazolium assays rely on reduction of a dye to a coloured formazan, in cell work by metabolically active cells.

The next experiment relates to Leishmania amazonensis. Put plainly: Antileishmanial activity against Leishmania amazonensis LV9 ([…]/M1841) amastigotes infected in mouse macrophage after 30 hrs by MTT assay. It counts as functional, organism-based. The procedure, abridged:
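Intracellular amastigotes of L. amazonensis LV9 (MPROB/BR/1972/M1841), isolated from lesions and purified, grown inside murine macrophages. Compounds incubated with infected macrophages for 30 h. IC50 reported.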

Experiment [3] can be described thus: Selectivity index, ratio of IC50 for mouse macrophage to IC50 for Leishmania amazonensis LV9 ([…]/M1841) amastigotes. An outline of the steps: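 Selectivity index is the IC50 for cytotoxicity against murine macrophages divided by the IC50 against L. amazonensis LV9 intracellular amastigotes. Amastigotes were assayed after 30 h incubation of infected macrophages with drug.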

Experiment [4] has as its system HL-60. The experiment in a line: Induction of apoptosis in human HL60 cells assessed as fold activation of caspase 3/7 at 10 uM. Type of experiment: functional. An outline of the steps: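 HL60 human leukemia cells treated with compound. Caspase 3/7 activity measured with DEVD-AMC substrate and given as fold activation at the optimal compound concentration.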

A short description of experiment [5]: Inhibition of tubulin assembly assessed as ratio of IC50 for drug to IC50 for deoxypodophyllotoxin.
Experiment [6] can be described thus: Inhibition of tubulin assembly. An outline of the steps:
as §2

For experiment [7], the system named is KB. Put plainly: Antiproliferative activity against human KB cells after 72 hrs by MTS assay. It counts as functional, cell-based.
The subject of experiment [8] is HL-60. Put plainly: Induction of apoptosis in human HL60 cells assessed as fold activation of caspase 3/7 at 100 nM. Type of experiment: functional. The procedure, abridged: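 HL60 human leukemia cells; caspase 3/7 activation measured using DEVD-AMC substrate; reported as fold activation at the optimal compound concentration.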
For experiment [9], the system named is KB. Put plainly: Cytotoxicity against human KB cells. It counts as functional, cell-based. The procedure, abridged: as §1
For the next experiment, the system named is P388. The experiment in a line: Cytotoxicity against mouse P388 cells. Type of experiment: functional, cell-based.

In the case of `COc1ccc(/C=C/C(=O)c2c(OC)c(OC)c(OC)c(OC)c2OC)cc1N`, the “inhibition (INH)” value in the experiment with KB [1] was 29%. Moreover, the inhibition (in general, how much of the control response was suppressed) in [2] was under 30%.
Regarding `COc1cc(C(=O)/C=C/c2cccc([N+](=O)[O-])c2)cc(OC)c1OC`, the “inhibition (INH)” value with KB [1] is recorded as 29%. Moreover, the IC50 (commonly the midpoint of a concentration-inhibition curve) in the experiment on Leishmania donovani turned out to be 0.4 µM; in the experiment on Leishmania amazonensis, 26 µM. Besides, in experiment [3], the “Ratio IC50” value is listed as 2.8.
Regarding `COc1ccc(/C=C/C(=O)c2c(OC)c(OC)c(OC)c(OC)c2OC)cc1[N+](=O)[O-]`, the “inhibition (INH)” value with KB [1] stood at 19%. Besides, in experiment [2], the inhibition was under 30%.
For `COc1ccc(/C=C/C(=O)c2c(OC)c(OC)c(OC)c(OC)c2OC)cc1O`, the “inhibition (INH)” value in the experiment with KB [1] stood at 22%. The compound also returned an IC50 in the experiment with Leishmania donovani of 20 µM. This compound returned an inhibition in experiment [2] of under 30%.
In the case of `COc1ccc(/C=C/C(=O)c2c(O)c(OC)c(OC)c(OC)c2OC)cc1O`, the “inhibition (INH)” value in the experiment on KB [1] stood at 49%. Besides, the “fold change (FC)” value in the experiment with HL-60 [4] amounted to 3.2. For the same compound, in [5], the Ratio IC50 is 3.8. The IC50 with Leishmania donovani turned out to be 25 µM; in [6], 13 µM. For the same compound, the result with Leishmania amazonensis was inactive.
For `COc1ccc(/C=C/C(=O)c2c(O)c(OC)c(OC)c(OC)c2OC)cc1N`, the “inhibition (INH)” value with KB [1] is reported as 40%. Also, in the experiment on HL-60 [4], the “fold change (FC)” value was 2.9. Further, the Ratio IC50 in experiment [5] was 4.1. Besides, the results for the IC50 (with Leishmania donovani; in experiment [6]) were 44 µM and 14 µM, respectively. Also, in the experiment with Leishmania amazonensis, the outcome was inactive.
Consider `COc1c(O)c(C(=O)/C=C/c2cccc([N+](=O)[O-])c2)c(OC)c(OC)c1OC`, for which the “inhibition (INH)” value with KB [1] came out at 31%. The figures for the IC50 in the experiment with Leishmania donovani and in the experiment on Leishmania amazonensis were 4.4 µM and 26 µM, respectively. For the same compound, the “Ratio IC50” value in [3] is listed as 2.5.
Take `COc1ccc(/C=C/C(=O)c2cc(OC)c(OC)c(OC)c2)cc1[N+](=O)[O-]`: the “inhibition (INH)” value in the experiment with KB [1] is listed as 44%. In the experiment on Leishmania donovani, this compound gave an IC50 of 2.8 µM. Further, the result in the experiment on Leishmania amazonensis was inactive.
Take `COc1ccc(/C=C/C(=O)c2cc(OC)c(OC)c(OC)c2)cc1O`: the values for the IC50 (in the experiment with KB [7]; in experiment [6]) were 17 nM and 4.3 µM, respectively. Moreover, the “inhibition (INH)” value in the experiment on KB [1] was 100%. Further, the “fold change (FC)” value in the experiment on HL-60 [8] came to 3.6. Besides, the Ratio IC50 in [5] turned out to be 1.3.
As for `COc1ccc(/C=C/C(=O)c2c(O)c(OC)c(OC)c(OC)c2OC)cc1[N+](=O)[O-]`, the “inhibition (INH)” value with KB [1] was found to be 43%. Also, the “fold change (FC)” value with HL-60 [4] was determined as 1.2. Also, 5.3 µM corresponded to half-maximal inhibition with Leishmania donovani (IC50). Besides, in the experiment on Leishmania amazonensis, the result was inactive. The inhibition in experiment [2] was under 30%.
Regarding `COc1ccc(/C=C/C(=O)c2cc(OC)c(OC)c(OC)c2)cc1N`, the IC50 in the experiment with KB [7] was 31 nM; in [6] it was 3.7 µM. Further, in the experiment with KB [1], the “inhibition (INH)” value turned out to be 100%. Also, the “fold change (FC)” value with HL-60 [8] was 3.6. The Ratio IC50 in experiment [5] was determined as 1.
For the compound `COc1c(O)c(OC)c(C(=O)/C=C/c2ccccc2)c(O)c1OC` [PEDICIN], the IC50 in the experiment with KB [9] was 21.2 µM; in experiment [6], 300 µM.
In the case of `COc1c(O)c(OC)c(OC)c(C(=O)/C=C/c2ccccc2)c1O` [ISODIDYMOCARPIN], in the experiment with P388, the IC50 was determined as 11.1 µM.
